Source: PubChem (several laboratories)
SKKanGAS inh: SKKanGAS growth inhibition; S. pyogenes SKKanGAS, kanamycin growth, BacTiter-Glo, 6 h; inhibition, % at 7.5 µM; 300,000 tested, 1.3% active; AID 1662;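 active = mean replicate score, as percent of positive control median, at least 50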;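 also: strain carries kanamycin resistance gene driven by streptokinase promoter and grows in 40 µg/ml kanamycin; loss of luminescence reflects streptokinase promoter inhibition or plain growth inhibition; 0% = median of DMSO wells and 100% = positive control at its reference dose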
Beta cell apopt: blocks beta cell apoptosis; INS-1E cytokine-induced death, ATP luminescence, 48 h; percent of positive-control rescue, neutral wells zero; protection from apoptosis, % (test concentration not listed); 300,000 tested, 0.8% active; AID 435005;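 active = Every replicate reaches about 75%, or at least half do and their mean reaches it too, limit read from the data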;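 also: 0% = cytokine-treated negative control wells and 100% = positive control rescue; higher means more ATP so stronger rescue from cytokine killing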
Mdm2 MdmX PPI: disrupts the human Mdm2-MdmX interaction; O15151+Q00987; SaOS-2 split-luciferase Mdm2/MdmX complementation, luminescence; inhibition, % at 8 µM; 330,000 tested, 3% active;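 active = inhibition of at least 50% at 8 µM in the primary screen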
Target sequence (O15151 whole entry, looked up): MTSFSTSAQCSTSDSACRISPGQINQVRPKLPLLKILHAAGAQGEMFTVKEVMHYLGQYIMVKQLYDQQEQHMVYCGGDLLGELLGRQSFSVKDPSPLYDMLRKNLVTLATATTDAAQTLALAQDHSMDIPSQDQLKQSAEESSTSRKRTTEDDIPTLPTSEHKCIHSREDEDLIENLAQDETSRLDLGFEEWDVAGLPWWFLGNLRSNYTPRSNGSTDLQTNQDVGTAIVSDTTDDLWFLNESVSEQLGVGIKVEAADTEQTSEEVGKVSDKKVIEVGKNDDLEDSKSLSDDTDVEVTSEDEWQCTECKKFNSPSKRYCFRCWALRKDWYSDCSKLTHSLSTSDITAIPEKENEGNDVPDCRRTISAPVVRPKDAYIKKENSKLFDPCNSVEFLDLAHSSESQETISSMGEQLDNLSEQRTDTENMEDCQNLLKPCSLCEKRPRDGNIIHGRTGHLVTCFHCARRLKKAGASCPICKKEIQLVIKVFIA
Target sequence (Q00987 whole entry, looked up): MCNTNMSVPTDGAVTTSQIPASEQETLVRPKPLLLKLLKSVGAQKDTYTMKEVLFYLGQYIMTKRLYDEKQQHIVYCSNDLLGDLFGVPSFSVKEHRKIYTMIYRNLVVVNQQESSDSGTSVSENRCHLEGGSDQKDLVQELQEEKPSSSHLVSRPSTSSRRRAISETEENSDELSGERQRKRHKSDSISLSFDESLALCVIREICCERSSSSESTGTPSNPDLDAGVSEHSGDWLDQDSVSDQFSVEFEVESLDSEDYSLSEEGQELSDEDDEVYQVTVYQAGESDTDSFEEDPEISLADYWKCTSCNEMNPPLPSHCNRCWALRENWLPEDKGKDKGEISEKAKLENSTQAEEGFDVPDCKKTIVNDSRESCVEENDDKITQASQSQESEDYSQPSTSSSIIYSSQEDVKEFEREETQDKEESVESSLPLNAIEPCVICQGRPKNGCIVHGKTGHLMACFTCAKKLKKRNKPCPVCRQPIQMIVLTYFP
T cruzi repl: blocks replication of Trypanosoma cruzi | inhibition, % (concentration not given with the values) | AID 1885 | 300,000 tested, 1.4% active | T. cruzi beta-gal in NIH3T3, luminescence, 90 h;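 active = mean inhibition across valid replicates above about 55%, limit read from the data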;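 also: signal also drops with host cell toxicity which is not excluded here; 0% = plate median of DMSO wells and 100% = zero luminescence signal; higher percent means less beta-gal luminescence so fewer parasites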
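System: mouse NIH/3T3 fibroblasts infected with β-gal-expressing T. cruzi Tulahuen C4 / Input: NIH/3T3 cells, 5,000 per well / Buffer or medium: Low-serum DMEM with 2% FBS / Probe or stimulus: 5000 reporter trypomastigotes per well / Schedule: ≥90 h infection period, 3 h prior cell attachment / Measured by: GalScreen luminescence, 60 min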
CSC inhib: blocks cancer stem cells; AID 2717; 300,000 tested, 1.1% active; cancer stem cell-like cells viability, luminescence; inhibition, % at 7.5 µM; in the data active = inhibition above about 75%; tested in HMLE shEcad cells
L major viab: inhibitors of Leishmania major promastigote growth. inhibition, % at 10 µM. 200,000 tested, 9% active. Leishmania major promastigotes, resazurin fluorescence viability; in the data active = inhibition above about 50%;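 also: promastigotes grown with compound for 44 hours at 28 °C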
* = called active by the depositor; . = no result shown. The list is not random: actives were taken first. Their share in the collection is about 9.4%.

SMILES	SKKanGAS inh	Beta cell apopt	Mdm2 MdmX PPI	T cruzi repl	CSC inhib	L major viab
O=C(Oc1cccc(OC(=O)c2ccco2)c1)c1ccco1	0	-5	10	-9	3	.
Cc1noc(C)c1COC(=O)[C@H](C)NS(=O)(=O)c1ccc(Cl)c(Cl)c1	-1	0	11	5	6	73*
Cc1ccc2cc3cc(C(=O)NCCCN4CCCCCC4)oc3nc2c1	-2	1	-16	32	-1	97*
NCCCC[C@H](NC(=O)C1CCNCC1)c1nnc(CN)o1	-2	-2	-12	-7	3	-4
CC(C)=CCc1c(-c2ccc(O)cc2O)oc2cc3c(c(O)c2c1=O)C=CC(C)(C)O3	107*	8	15	-5	-8	.
Cc1nnc(NC(=O)C2CCN(S(=O)(=O)c3cc([N+](=O)[O-])ccc3Cl)CC2)o1	.	0	15	.	.	.
COc1ccccc1CCNC(=O)C1CCC(=O)N(Cc2ccccc2OC)C1 (stereo unspecified)	8	38	6	8	-2	.
COC(=O)C1=C(C)N(c2ccccc2)/C(=C/c2ccco2)C1=O	7	2	5	1	-8	.
C=CCn1c(=NC(=O)c2cc(-c3cccs3)nc3ccccc23)sc2cc(S(N)(=O)=O)ccc21	15	92*	28	46	62	39
COc1ccc2nc(NC(=O)c3ccccc3[N+](=O)[O-])sc2c1	-16	0	-22	-7	7	.
O=C(Nc1ccc(NC(=O)c2cccs2)c(Cl)c1)c1ccco1	-1	-6	18	10	-2	59*
O=C(CN(c1ccc(Br)cc1)S(=O)(=O)c1ccc(Cl)c([N+](=O)[O-])c1)NCCc1ccccc1	6	3	34	75*	23	-5
COc1ccc(C(=O)OC2CCN(C)CC2)cc1	9	-6	6	55*	51	12
O=c1cc(NS(=O)(=O)c2ccccc2)nc(SCc2c(Cl)cccc2Cl)[nH]1	0	-6	-4	-22	16	69*
COc1ccc(NC(=O)N(C)C[C@H]2Oc3ccc(NC(=O)Cc4ccccc4)cc3CC(=O)N([C@H](C)CO)C[C@H]2C)cc1	.	-2	-21	.	.	.
COc1cccc(CN2CCNC(=O)C2CC(=O)N(C)C2CCCCC2)c1 (stereo unspecified)	-2	-10	24	-1	-5	.
NS(=O)(=O)c1ccc(NC(=O)COC(=O)COc2cccc(C(F)(F)F)c2)cc1	-7	-2	-8	-12	-9	.
COc1cc(NC(=O)Cn2cnc3c(SC)nc(N)nc32)cc(OC)c1OC	.	0	-45	.	10	.
CC(C)N1CCC(=NNc2ccc(S(=O)(=O)N3CCOCC3)cc2[N+](=O)[O-])CC1	2	0	-2	1	15	99*
COc1cccc(-c2c(-c3cc(OC)cc(OC)c3)n(C)c3ccc(-c4cccc5[nH]ccc45)cc23)c1	.	6	-6	.	22	.
CS(=O)(=O)c1ccc2nc(NC(=O)c3ccc(NS(=O)(=O)c4cccc([N+](=O)[O-])c4)cc3)sc2c1	62*	-2	8	-10	18	.
CCCn1c(=O)c2ccccc2n2c(SCC(N)=O)nnc12	-6	7	-12	-4	-9	.
CCOC(=O)COc1ccccc1/C=N\NC(=O)c1cc2c(ccc3ccccc32)o1	1	-4	7	-2	-9	.
COc1ccc(N(C)S(=O)(=O)c2cccc(C(=O)OC(C(=O)Nc3cc(C)cc(C)c3)c3ccccc3)c2)cc1 (stereo unspecified)	-8	-1	2	7	15	96*
Fc1ccc(N2CCN(C(c3cccs3)c3nnnn3CCc3ccccc3)CC2)cc1 (stereo unspecified)	3	30	33	7	-13	71*
SMILES	SKKanGAS inh	Beta cell apopt	Mdm2 MdmX PPI	T cruzi repl	CSC inhib	L major viab
Cc1ccc(-n2c(C)nn(Cc3ccc([N+](=O)[O-])cc3)c2=O)cc1	-2	-2	-1	0	8	-8
O=S(=O)(Nc1ccc(-c2nnc(SCc3ccc(Cl)cc3)o2)cc1)c1ccccc1	38	-11	16	6	92*	-2
COc1cc(/C=C2/CCc3ccccc3C2=O)cc(OC)c1OC	-12	-5	45	8	4	55*
CCCCN(CC)C(=S)Nc1ccc2nc(N3CCN(C)CC3)cc(C)c2c1	1	-6	40	36	28	53*
CC(C)CN(C(=O)COC(=O)c1c(Cl)ccc(Cl)c1Cl)C1CCS(=O)(=O)C1 (stereo unspecified)	1	-4	-3	14	-5	24
Nc1[nH]c(=O)nc(Nc2ccccc2)c1N=O	1	-12	5	0	-10	.
CC(C)c1ccc(-n2c(-c3ccccc3)c[n+]3c2CCc2ccccc2-3)cc1	-11	.	.	67*	.	100*
Cn1c(C(=O)N2CCN(Cc3ccc4c(c3)OCO4)CC2)cc2sccc21	6	-13	14	7	.	70*
C/C(=N\NC(=O)c1cc2ccccc2cc1O)c1ccc(C)o1	62*	6	18	-8	2	.
CCNc1nc(C)nc2c1oc1ccccc12	-6	-3	-4	-10	-10	33
C=CC[C@H](CC(=O)N(CCO)Cc1ccccc1)C(=O)N[C@@H](COC(=O)[C@H](CC=C)CC(=O)OC(C)(C)C)Cc1c[nH]c2ccccc12	.	-2	23	.	0	.
CN1CCN(CC(=O)N2c3ccccc3Sc3ccccc32)CC1	-2	.	-4	14	.	.
O=C(CN1C(=O)/C(=C\c2cccc(F)c2)Oc2ccccc21)N1CCN(c2ccccn2)CC1	-1	0	42	-3	-16	50*
CC1=C(n2nnc([N+](=O)[O-])n2)C(c2cccnc2)C(C#N)=C(N)O1 (stereo unspecified)	12	.	4	57*	-2	5
Cc1cccc(-n2nc([N+](=O)[O-])c(=NCc3cccnc3)n2O)c1	0	34	-31	55*	2	82*
CN(C)CCCN(Cc1ccccc1)C(=S)Nc1ccc(OC(F)F)cc1	-2	-10	3	-16	2	99*
O=C(O)/C=C/C(=O)NC1CC1	7	0	22	-6	-6	-2
CCOP(=O)(OCC)c1nc(-c2ccccc2)oc1N1CCCCC1	1	-2	-11	-5	-4	.
O=C(CN(c1ccc2c(c1)OCCO2)S(=O)(=O)c1ccccc1)NCc1ccco1	1	0	2	-13	-9	92*
CC(/C=C/c1ccccc1)=N/NC(=O)CNC(=O)c1ccc2c(c1)OCO2	-5	-2	15	-3	-1	-8
Cc1cc(OCC(=O)NCCN2CCOCC2)cc(C)c1Cl	-6	-5	-10	-1	-18	.
C/C(=N\NC(=O)CNC(=O)c1ccc2c(c1)OCO2)c1ccco1	3	-2	-2	-5	2	53*
COc1cc(CN2CCCC(C(=O)N3CCc4ccccc4C3)C2)cc(OC)c1OC (stereo unspecified)	-3	2	23	41	-2	.
Cc1ccc(OCCn2cc(/C(N)=N/O)c3ccccc32)cc1C	1	-2	-16	-1	-1	21
